Test results as given in ChEMBL document CHEMBL1177641, “Synthesis and anti-hepatitis C virus (HCV) activity of 3'-C-substituted-methyl pyrimidine and purine nucleosides” (Bioorg Med Chem, 2010).

Experiments:
Hepatitis C virus = assay: Antiviral activity against HCV genotype1 infected in human Huh7 cells assessed as reduction of viral replication by steady-Glo luciferase assay; type: functional, organism-based, Hepacivirus hominis; details: genotype 1, Huh-7
Summary of the method: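 Huh-5-2 cells (Huh-7 with subgenomic genotype 1 replicon, luc-ubi-neo) seeded 5 × 10³/well in complete DMEM with 500 µg/mL G418; after 24 h at 37 °C, 5% CO₂, medium refreshed with G418 and compounds added from DMSO stock. Four days at 37 °C, then luciferase read by Steady-Glo. EC50 is the concentration halving replication; three repeats, mean ± SD.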

[1] = Cytotoxicity against human Huh7 cells after 3 days by WST-1 assay; type: cell-based, Huh-7
Summary of the method: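 Huh-5-2 cells seeded 5 × 10³/well in complete DMEM with G418. Serial compound dilutions in complete DMEM without G418 added 24 h after seeding. Cells proliferated three days at 37 °C, then cell number determined by WST-1 assay.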

[2] = Selectivity index, ratio of CC50 for human Huh7 cells to EC50 for HCV genotype1; design: species or system Huh-7

SMILES	EC50 (Hepatitis C virus) [µM]	CC50 at 72 h [1] [µM]	Ratio CC50/EC50 [2]
Nc1ncnc2c1ncn2[C@@H]1O[C@H](CO)[C@](O)(CF)[C@H]1O	15.3	18.9	1.2
CNc1ncnc2c1ncn2[C@@H]1O[C@H](CO)[C@](O)(CF)[C@H]1O		> 100	
Nc1ccn([C@@H]2O[C@H](CO)[C@](O)(CF)[C@H]2O)c(=O)n1		> 100	
[N-]=[N+]=NC[C@@]1(O)[C@@H](CO)O[C@@H](n2cnc3c(N)ncnc32)[C@@H]1O	11.8	12.3	1
[N-]=[N+]=NC[C@@]1(O)[C@@H](CO)O[C@@H](n2cnc3c(O)ncnc32)[C@@H]1O	> 100	> 100	

Now from value to compound, other results behind:

EC50 (Hepatitis C virus) [µM]	SMILES	CC50 at 72 h [1] [µM]	Ratio CC50/EC50 [2]
37.8	CNc1ncnc2c1ncn2[C@@H]1O[C@H](CO)[C@](O)(CO)[C@H]1O	58.8	1.6
18.6	Nc1ncnc2c1ncn2[C@@H]1O[C@H](CO)[C@](O)(CO)[C@H]1O	37.3	2
> 100	CNc1ncnc2c1ncn2[C@@H]1O[C@H](CO)[C@](O)(CN=[N+]=[N-])[C@H]1O	> 100	
> 100	[N-]=[N+]=NC[C@@]1(O)[C@@H](CO)O[C@@H](n2ccc(N)nc2=O)[C@@H]1O	> 100	
0.3	C[C@@]1(O)[C@H](O)[C@@H](CO)O[C@H]1n1cnc2c(N)ncnc21		
